The source of these data is ChEMBL document CHEMBL3774379, “Synthesis and biological evaluation of quinoline derivatives as potential anti-prostate cancer agents and Pim-1 kinase inhibitors” (Bioorg Med Chem, 2016).

Active and inactive are the calls of the source. The rule behind the calls is not given here.

Test [1] addresses T1, Serine/threonine-protein kinase pim-1 (Homo sapiens, UniProt P11309). Put plainly: Inhibition of Pim1 kinase (unknown origin) using substrate S3 after 50 mins by HTRF assay.
Target sequence in this assay (P11309 whole entry): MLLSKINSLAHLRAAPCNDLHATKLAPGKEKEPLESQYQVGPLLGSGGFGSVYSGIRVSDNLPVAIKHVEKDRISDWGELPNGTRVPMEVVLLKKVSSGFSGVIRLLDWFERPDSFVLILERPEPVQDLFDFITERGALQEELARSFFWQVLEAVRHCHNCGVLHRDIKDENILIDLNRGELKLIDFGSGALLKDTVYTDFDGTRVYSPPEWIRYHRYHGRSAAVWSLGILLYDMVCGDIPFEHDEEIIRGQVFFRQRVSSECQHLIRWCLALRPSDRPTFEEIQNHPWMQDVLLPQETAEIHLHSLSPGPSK
Test [2] in a line: Antiproliferative activity against human PC3 cells after 96 hrs by MTT assay. Format: functional. To be noted: PC-3, 96 h. Summed up: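 PC-3 cells grown in RPMI1640 with 10% heat-inactivated FBS; seeded 2×10³ cells/well, 24 h at 37°C, 5% CO₂, then compound at various concentrations for 96 h. MTT (2 mg/mL) added for 4 h, formazan dissolved in DMSO, absorbance 570 nm. GI₅₀ from inhibition ratios versus untreated cells; three independent experiments, mean reported.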

Test [3] in a line: Cell cycle arrest in human PC3 cells assessed as cell accumulation at G2/M phase at 16 uM after 48 hrs by Propidium Iodide staining based flow cytometric analysis (reference value: 32.4%). In kind it is functional. To be noted: PC-3. Summed up:
(§1)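 PC-3 cells in six-well plates treated 0, 8, 12 or 16 μM for 24 or 48 h. Floating and adherent cells pooled, PBS-washed, fixed in ice-cold 70% ethanol at -20°C overnight, treated with 1 mg/mL RNase at 37°C for 30 min, stained with PI at 50 μg/mL final. DNA content read by flow cytometry, excitation 488 nm, emission 625 nm.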

Test [4] is described as follows: Cell cycle arrest in human PC3 cells assessed as cell accumulation at G0/G1 phase at 12 uM after 24 hrs by Propidium Iodide staining based flow cytometric analysis (reference value: 57.1%). Format: functional. To be noted: PC-3. The method, boiled down:
as §1

A short description of test [5]: Cell cycle arrest in human PC3 cells assessed as cell accumulation at sub-G1 phase at 12 uM after 48 hrs by Propidium Iodide staining based flow cytometric analysis (reference value: 2.5%). In kind it is functional. The following applies: PC-3. The method, boiled down:
as §1

Test [6] in a line: Cell cycle arrest in human PC3 cells assessed as cell accumulation at G0/G1 phase at 16 uM after 24 hrs by Propidium Iodide staining based flow cytometric analysis (reference value: 57.1%). The following applies: PC-3. In kind it is functional. The method, boiled down: as §1
Test [7] has as its target T1, Serine/threonine-protein kinase pim-1. Nature of the test: Inhibition of Pim1 kinase in human PC3 cells assessed as increase in p21 level at 8 to 16 uM after 24 hrs by Western blot analysis. Format: cell-based. The following applies: PC-3.
Target sequence in this assay (P11309 whole entry, looked up): as the sequence (P11309 whole entry) above
Test [8] is described as follows: Cell cycle arrest in human PC3 cells assessed as cell accumulation at G2/M phase at 8 uM after 48 hrs by Propidium Iodide staining based flow cytometric analysis (reference value: 32.4%). Format: functional. The following applies: PC-3. The method, boiled down:
as §1

The nature of test [9]: Cell cycle arrest in human PC3 cells assessed as cell accumulation at sub-G1 phase at 8 uM after 24 hrs by Propidium Iodide staining based flow cytometric analysis (reference value: 1.7%). In kind it is functional. To be noted: PC-3. Summed up: as §1
The target in test [10] is T1, Serine/threonine-protein kinase pim-1. Put plainly: Inhibition of Pim1 kinase in human PC3 cells assessed as decrease in 4E-BP1 phosphorylation level at 8 to 16 uM after 24 hrs by Western blot analysis. Format: cell-based. To be noted: PC-3.
Target sequence in this assay (P11309 whole entry, looked up): as the sequence (P11309 whole entry) above
The nature of test [11]: Cell cycle arrest in human PC3 cells assessed as cell accumulation at G2/M phase at 12 uM after 24 hrs by Propidium Iodide staining based flow cytometric analysis (reference value: 32%). In kind it is functional. To be noted: PC-3. Summed up: as §1
Test [12] can be described thus: Cell cycle arrest in human PC3 cells assessed as cell accumulation at G2/M phase at 8 uM after 24 hrs by Propidium Iodide staining based flow cytometric analysis (reference value: 32%). Format: functional. The following applies: PC-3. The method, boiled down:
as §1

Test [13] in a line: Cell cycle arrest in human PC3 cells assessed as cell accumulation at G2/M phase at 12 uM after 48 hrs by Propidium Iodide staining based flow cytometric analysis (reference value: 32.4%). Format: functional. To be noted: PC-3. Summed up: as §1
Test [14] is described as follows: Cell cycle arrest in human PC3 cells assessed as cell accumulation at G0/G1 phase at 8 uM after 48 hrs by Propidium Iodide staining based flow cytometric analysis (reference value: 57.9%). In kind it is functional. To be noted: PC-3. The method, boiled down: as §1
A short description of test [15]: Cell cycle arrest in human PC3 cells assessed as cell accumulation at G0/G1 phase at 16 uM after 48 hrs by Propidium Iodide staining based flow cytometric analysis (reference value: 57.9%). Format: functional. The following applies: PC-3. Summed up: as §1
Test [16] can be described thus: Cell cycle arrest in human PC3 cells assessed as cell accumulation at G0/G1 phase at 12 uM after 48 hrs by Propidium Iodide staining based flow cytometric analysis (reference value: 57.9%). Format: functional. To be noted: PC-3. Summed up:
as §1

Test [17] in a line: Cell cycle arrest in human PC3 cells assessed as cell accumulation at sub-G1 phase at 8 uM after 48 hrs by Propidium Iodide staining based flow cytometric analysis (reference value: 2.5%). Format: functional. The following applies: PC-3. The method, boiled down:
as §1

Test [18] can be described thus: Cell cycle arrest in human PC3 cells assessed as cell accumulation at sub-G1 phase at 12 uM after 24 hrs by Propidium Iodide staining based flow cytometric analysis (reference value: 1.7%). Format: functional. To be noted: PC-3. The method, boiled down: as §1
A short description of test [19]: Cell cycle arrest in human PC3 cells assessed as cell accumulation at G0/G1 phase at 8 uM after 24 hrs by Propidium Iodide staining based flow cytometric analysis (reference value: 57.1%). To be noted: PC-3. In kind it is functional. Summed up: as §1
For test [20], the target named is T1, Serine/threonine-protein kinase pim-1. Nature of the test: Inhibition of Pim1 kinase in human PC3 cells assessed as decrease in BAD phosphorylation level at 8 to 16 uM after 24 hrs by Western blot analysis. Format: cell-based. To be noted: PC-3.
Target sequence in this assay (P11309 whole entry, looked up): as the sequence (P11309 whole entry) above
Test [21] is described as follows: Cell cycle arrest in human PC3 cells assessed as cell accumulation at G2/M phase at 16 uM after 24 hrs by Propidium Iodide staining based flow cytometric analysis (reference value: 32%). In kind it is functional. To be noted: PC-3. The method, boiled down: as §1
For test [22], the target named is T1, Serine/threonine-protein kinase pim-1. Nature of the test: Inhibition of Pim1 kinase in human PC3 cells assessed as increase in p27 level at 8 to 16 uM after 24 hrs by Western blot analysis. In kind it is cell-based. To be noted: PC-3.
Target sequence in this assay (P11309 whole entry, looked up): as the sequence (P11309 whole entry) above
Test [23] concerns PC-3. Nature of the test: Induction of ERK phosphorylation in human PC3 cells at 8 to 16 uM after 24 hrs by Western blot analysis. Format: cell-based.
Test [24] has as its target T1, Serine/threonine-protein kinase pim-1. Put plainly: Inhibition of Pim1 kinase in human PC3 cells assessed as decrease in c-Myc level at 8 to 16 uM after 24 hrs by Western blot analysis. In kind it is cell-based. To be noted: PC-3.
Target sequence in this assay (P11309 whole entry, looked up): as the sequence (P11309 whole entry) above
Test [25] can be described thus: Cell cycle arrest in human PC3 cells assessed as cell accumulation at sub-G1 phase at 16 uM after 24 hrs by Propidium Iodide staining based flow cytometric analysis (reference value: 1.7%). The following applies: PC-3. In kind it is functional. The method, boiled down: as §1
Test [26] can be described thus: Cell cycle arrest in human PC3 cells assessed as cell accumulation at sub-G1 phase at 16 uM after 48 hrs by Propidium Iodide staining based flow cytometric analysis (reference value: 2.5%). Format: functional. To be noted: PC-3. The method, boiled down: as §1

In turn, `Oc1cccc2ccc(Sc3ccccn3)nc12` returned an IC50 in test [1] of over 10 µM. Moreover, it took 20.9 µM to inhibit growth in test [2] by half (GI50).

For `COc1ccc(Cl)c2ccc(Nc3cc(C)ccn3)nc12`, in test [2], the GI50 was over 30 µM.

On to `c1ccc(Nc2ccc3ccccc3n2)nc1`, for which the IC50 in test [1] was over 10 µM. The compound also had a GI50 in [2] of over 30 µM.

Compound `CN1CCC(CNc2ccc3ncc(-c4cccc(OC(F)(F)F)c4)n3n2)CC1` [SGI-1776] showed a GI50 in [2] of 4.86 µM.

On to `Oc1ccc(Cl)c2ccc(Sc3ccccn3)nc12`, for which, in [2], the GI50 was determined as 10.2 µM.

`Oc1ccc(Cl)c2ccc(Nc3cc(Cl)ccn3)nc12`: in test [2], the GI50 came out at 25.5 µM.

The compound `Cc1ccnc(Nc2ccc3c(Cl)ccc(O)c3n2)c1` gave a GI50 in test [2] of 10.2 µM.

On to `Oc1cccc2ccc(Nc3ccccn3)nc12`, for which, in test [2], the GI50 was 2.6 µM.

In turn, `Clc1ccnc(Nc2ccc3ccccc3n2)c1` had a GI50 in [2] of over 30 µM.

In turn, `Cc1ccnc(Nc2ccc3ccccc3n2)c1` returned a GI50 in test [2] of 26.7 µM.

`Cc1ccnc(Nc2ccc3cccc(O)c3n2)c1` had a GI50 in test [2] of 5.84 µM.

Take `COc1cccc2ccc(Nc3cc(C)ccn3)nc12`: the GI50 in test [2] was found to be 3.82 µM.

For `COc1cccc2ccc(Nc3ccccn3)nc12`, growth in [2] was halved (GI50) at 7.47 µM.

Compound `COc1ccc(Cl)c2ccc(Nc3ccccn3)nc12` yielded a GI50 in test [2] of 29.2 µM.

In turn, `Oc1cccc2ccc(Nc3cc(Cl)ccn3)nc12` displayed a GI50 in test [2] of 2.81 µM.

In test [2], `Oc1ccc(Br)c2ccc(Sc3ccccn3)nc12` yielded a GI50 of 10.2 µM.

`Oc1ccc(Br)c2ccc(Oc3ccccn3)nc12` came in with a GI50 in test [2] of over 30 µM.

`Oc1cccc2ccc(Oc3ccccn3)nc12` yielded a GI50 in test [2] of over 30 µM.

In test [2], `COc1ccc(Cl)c2ccc(Nc3cc(Cl)ccn3)nc12` registered a GI50 of over 30 µM.

For the compound `Oc1ccc(Cl)c2ccc(Oc3ccccn3)nc12`, the GI50 in test [2] was over 30 µM.

Regarding `COc1cccc2ccc(Nc3cc(Cl)ccn3)nc12`, the GI50 in [2] was determined as 11.8 µM.

As for `Oc1ccc(Cl)c2ccc(Nc3ccccn3)nc12`, the Activity was 11% in test [3]; 64.5% in [4]; 27.7% in test [5]; 48.1% in test [6]; 25% in [8]; 2.9% in test [9]. In addition, the Activity in test [11] amounted to 17.3%; in test [12], 19.3%; in test [13] it was 20%; in [14], 52.9%; in test [15] it was 31%; in [16], 44.4%. Further, the Activity is 13.1% in [17]; 10.4% in test [18]; 65.2% in test [19]; 13.9% in test [21]; “Dose-dependent effect” in [24]; 31.5% in [25]. The Activity in test [26] came out at 52.6%. Besides, the inhibition result in test [7], in test [10], in test [20] and in test [22] was “Dose-dependent effect” throughout. Also, the IC50 in test [1] is 0.75 µM. Besides, the GI50 in [2] worked out at 1.29 µM. In addition, the outcome in test [23] was Active.
